Test results published in ChEMBL document CHEMBL4513216, “Probing the Open Global Health Chemical Diversity Library for Multistage-Active Starting Points for Next-Generation Antimalarials” (ACS Infect Dis, 2020).

Assay: Toxicity liver stage against HepG2, at 10uM
Format: cell-based
Design: test concentration 10 uM, cell line HepG2-A16-CD81EGFP
Conditions: human, HepG2-A16-CD81EGFP cells; read-out: INHIBITION
Outline: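 Uninfected HepG2-A16-CD81EGFP cells, 3 × 10^3 per well, 1536-well, plated on prespotted compound at 10 μM final, parasite-free screening media added to match infected plates; puromycin 10 μM positive, DMSO 0.5% negative; run in parallel with 48 h PbLuc assay at 37 °C, 5% CO2; viability by CellTiter-Glo luminescence, normalized to controls.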
For CC(C)NC(=O)N1CCN2C(=O)N(Cc3ccc(F)cc3)C[C@H]2C1, the cytotoxicity at 10 µM was 0.88%. For COC(=O)N1CC[C@@]2(O)CCCC[C@H]2[C@@H]1c1ccc2c(c1)OCO2, the cytotoxicity at 10 µM was 2.91%. Cc1ccc(S(=O)(=O)c2ncccc2CN2CCCC2)cc1 gave a cytotoxicity at 10 µM of -49.4%. Cc1noc(C)c1S(=O)(=O)NCC(O)c1ccc2c(c1)CCO2 (stereo not given) gave a cytotoxicity at 10 µM of 0.407%. In the case of COc1ccc(C(=O)N2CCO[C@H]3[C@H](OCC4CC4)CC[C@@H]32)cc1F, the cytotoxicity at 10 µM is reported as 18.2%. In the case of CN(C)CCNC(=O)c1nc2c(o1)CN(c1ncccn1)C2, the cytotoxicity at 10 µM is reported as -0.603%. For CCOC(=O)C1CCN(C(=O)c2cc(F)ccc2-n2cnnn2)CC1, the cytotoxicity at 10 µM was -0.121%. For CCn1ncc2c1C(COC)CN(Cc1ccc(OC)cc1)C2 (stereo not given), the cytotoxicity at 10 µM was 11.4%. Cc1nc(CN2C[C@@H]3OCCN(c4ncc(F)cn4)[C@@H]3C2)cs1 gave a cytotoxicity at 10 µM of -8.52%. In the case of CN1CCc2c1nc1c(c2N)CCC1, the cytotoxicity at 10 µM is reported as 0.0371%. For Cc1nn(C)c2c(NCc3ccccn3)ncnc12, the cytotoxicity at 10 µM was -5.2%. Compound O=S(=O)(c1ccc(F)c(F)c1)n1cc(Cl)cn1 has a cytotoxicity at 10 µM of 4.66%. In the case of CCN1CCCC(O)(CN(C)Cc2c(C)nn(C)c2C)C1 (stereo not given), the cytotoxicity at 10 µM is reported as 4.95%. CNC(=O)c1sc2ccccc2c1CC1CCCCN1Cc1ncc[nH]1 (stereo not given) showed a cytotoxicity at 10 µM of 2.35%. CC(=O)N1CCc2nnc(C3CCCCN3CC3CCCCC3)n2CC1 (stereo not given) showed a cytotoxicity at 10 µM of 10.2%. Cc1nccc(N2CCCC(C)(C(=O)NC3CCCC3)C2)n1 (stereo not given) gave a cytotoxicity at 10 µM of -18.6%. CN1CCN(C(=O)C2CCCN(c3cccnn3)C2)CC1 (stereo not given) showed a cytotoxicity at 10 µM of -10.8%. With Cc1cccc(CN2CCC(C3Nc4ccccc4S(=O)(=O)N3)CC2)n1 (stereo not given) the cytotoxicity at 10 µM was -18.9%. With CC(C)N1CCC(c2nccnc2Nc2ncccn2)CC1 the cytotoxicity at 10 µM was -23.7%. Work on CNC(=O)C1(c2cnccn2)CCCN1C(=O)c1ccccn1 (stereo not given) yielded a cytotoxicity at 10 µM of 10.1%. For CC(=O)N1Cc2ccccc2CC2(CCCCN2C)C1 (stereo not given), the cytotoxicity at 10 µM was 3.87%. O=C(Nc1c(N2CCCC2)cccc1N1CCCC1)c1cnsn1 showed a cytotoxicity at 10 µM of -43%. Cc1cc(C)c(S(N)(=O)=O)cc1C(=O)NCCN1CCCCC1 gave a cytotoxicity at 10 µM of -5.52%. CN(C(=O)OC(C)(C)C)C1CCN(C(=O)c2cc(Cl)c[nH]2)C1 (stereo not given) gave a cytotoxicity at 10 µM of 2.5%. Work on Cc1ccc(C(=O)NCc2cc(F)ccc2N2CCCN(C)CC2)o1 yielded a cytotoxicity at 10 µM of -9.7%. For COc1cc(NC2CCCN(c3ncccc3C#N)C2)cc(OC)c1 (stereo not given), the cytotoxicity at 10 µM was -9.25%. CC(C)c1nccn1CC1CCCN1Cc1nc2ccccc2n1C (stereo not given) gave a cytotoxicity at 10 µM of -43.9%. CCc1c(NCc2cccnc2)cnn1CC(C)C gave a cytotoxicity at 10 µM of -0.625%. Compound CCC(CNC(=O)Cn1ccnc1)Oc1cccc(F)c1 (stereo not given) has a cytotoxicity at 10 µM of -45.8%. For Cc1cc(C)c(CNC(=O)NCCc2cccnc2)c(=O)[nH]1, the cytotoxicity at 10 µM was -53.3%. Cn1cccc(NC(=O)NCc2cccc(CO)c2)c1=O gave a cytotoxicity at 10 µM of -55.5%. Work on Cc1cc(C)n(CC(C)CNC(=O)NCc2c(C)cc(C)[nH]c2=O)n1 (stereo not given) yielded a cytotoxicity at 10 µM of -7.86%. C=C(C)CN1CCC(NC(=O)Nc2ccc(F)c(C(N)=O)c2)CC1 showed a cytotoxicity at 10 µM of -6.08%. Cc1cc(C(=O)NC2=NCCS2)c(C)n1-c1ccccn1 showed a cytotoxicity at 10 µM of 6.25%. Work on Cc1occc1C(=O)NCC(=O)NCCOc1ccc2c(c1)CCC2 yielded a cytotoxicity at 10 µM of -2.83%. Cc1cnn(CC2CCCN2Cc2cc(=O)n3cc(C)ccc3n2)c1 (stereo not given) gave a cytotoxicity at 10 µM of -10.9%. For COc1ccc(N)c(N2CCN(C(C)=O)CC2)n1, the cytotoxicity at 10 µM was -6.22%. For Cc1cc(NC(=O)CN(C)CC2CCCN2c2cccnn2)n(C)n1 (stereo not given), the cytotoxicity at 10 µM was 7.85%. Compound Cc1ccc(CN(C)C(=O)CN2CCCC2Cn2cncn2)cc1 (stereo not given) has a cytotoxicity at 10 µM of 7.84%. In the case of Cn1cnnc1-c1ccnc(NCc2ccc3c(c2)OCCO3)c1, the cytotoxicity at 10 µM is reported as -11%. Cc1nn(CC(C)C)c(N(C)C)c1CNCCCNS(C)(=O)=O showed a cytotoxicity at 10 µM of 1.73%. For CC(NC(=O)c1cccs1)C(=O)NS(=O)(=O)c1ccc(C#N)cc1 (stereo not given), the cytotoxicity at 10 µM was 5.11%. In the case of O=C(Nc1ccc(-n2cccn2)cc1)N1CCC(O)C1 (stereo not given), the cytotoxicity at 10 µM is reported as 19.9%. CSCCN1C(=O)CC(C)(c2ccc(Br)cc2)C1=O (stereo not given) showed a cytotoxicity at 10 µM of -8.98%. CCc1nc(CCNc2ccc(S(N)(=O)=O)cc2C#N)cs1 gave a cytotoxicity at 10 µM of -54.6%. Cc1nc(-c2ccc(Cl)s2)sc1C(=O)O gave a cytotoxicity at 10 µM of 7.51%. For N#Cc1ccc(N2CCCN(CC(=O)N3CCOCC3)CC2)cc1, the cytotoxicity at 10 µM was 6.62%. With COCCN1CCC(CNC(=O)C2(C#N)CCCC2)CC1 the cytotoxicity at 10 µM was 6.93%. Compound CN(C1CCCC1)C(C)(C)C(=O)NCCS(C)(=O)=O has a cytotoxicity at 10 µM of -49.7%. Compound c1cnc(N2CCO[C@H]3CN(CC4CCCC4)C[C@H]32)cn1 has a cytotoxicity at 10 µM of -101%. Compound O=C1N(c2ccsc2)CCC12CCCN(c1ccccn1)C2 (stereo not given) has a cytotoxicity at 10 µM of -103%. For CC(=O)N1CCC2(CCN(CC3CCOC3)C2)CC1 (stereo not given), the cytotoxicity at 10 µM was -95%. Compound O=C(c1cccnc1)N1C[C@@H]2CN(CCN3CCCC3)C(=O)[C@@H]2C1 has a cytotoxicity at 10 µM of -113%. Work on O=C(Cc1ccco1)N1C[C@H]2CCC[C@@]2(COc2cccnc2)C1 yielded a cytotoxicity at 10 µM of -109%. For O=C(C1=CCCC1)N1C[C@@H]2COC[C@]2(COCc2ccncc2)C1, the cytotoxicity at 10 µM was -96.4%. CN(C)C(=O)NC1COC2(CCN(C(=O)Nc3ccccc3)CC2)C1 (stereo not given) gave a cytotoxicity at 10 µM of 0.179%. O=C1CCC2(CCNCC2)CN1Cc1nnc2ccccn12 gave a cytotoxicity at 10 µM of -0.949%. Work on Cc1nc(CC(=O)NCCN2CCC(c3ccccc3C)C2)cs1 (stereo not given) yielded a cytotoxicity at 10 µM of -40%. Cc1c[nH]c(CN2CCC3(CCCN(Cc4ccc(F)c(F)c4)C3)C2)n1 (stereo not given) gave a cytotoxicity at 10 µM of -7.22%. Cc1ccncc1C(=O)N1C[C@H]2CN(CC3CCC3)C[C@@]2(C(=O)O)C1 gave a cytotoxicity at 10 µM of -5.73%. With CCCc1nc(N(C)CCc2noc(C(C)C)n2)c2cnn(C)c2n1 the cytotoxicity at 10 µM was 3.86%. CN(C(=O)c1cccnc1)C1CCCN(CCc2ccccc2)C1 (stereo not given) showed a cytotoxicity at 10 µM of -3.59%. Compound N#Cc1nccnc1N1CCC(C(O)c2cccs2)CC1 (stereo not given) has a cytotoxicity at 10 µM of -38%. For C=C(C)COc1cccc(C(=O)N(C)C(C)c2ccncn2)c1 (stereo not given), the cytotoxicity at 10 µM was -50%. Work on CCN(Cc1ccc(C(C)C)cc1)C(=O)c1csc(CN(C)C)n1 yielded a cytotoxicity at 10 µM of -3.84%. With O=C(O)c1cccnc1CN1CCOc2ccccc2C1 the cytotoxicity at 10 µM was 7.66%. For Cc1nn(C)c(C)c1CN(C(=O)c1cnc(O)cn1)C(C)C, the cytotoxicity at 10 µM was 2.62%. In the case of Cc1cc(C2CCCCN2C(=O)CN2CC3(CCNCC3)OC2=O)no1 (stereo not given), the cytotoxicity at 10 µM is reported as 8.69%. For CCCc1nnc(N2CCC3(CC2)CN(C)C(=O)O3)o1, the cytotoxicity at 10 µM was 2.64%. With COc1cc2c(cc1CNC(=O)C(C)n1ccnc1C(C)C)OCCO2 (stereo not given) the cytotoxicity at 10 µM was -1.3%. With Cc1cnn(CC2CCCCN2C(=O)c2ccc(NC3CC3)nc2)c1 (stereo not given) the cytotoxicity at 10 µM was -11.9%. For Cc1cn2c(n1)CCC(NC(=O)c1ccc(S(C)(=O)=O)o1)C2 (stereo not given), the cytotoxicity at 10 µM was -6.92%. Work on Cc1noc([C@@H]2C[C@H]3CN(Cc4ccc5c(c4)OCO5)C[C@H]3O2)n1 yielded a cytotoxicity at 10 µM of -113%. Work on CC(C)N1CCc2c(C(=O)N3CCOCC3)nn(C)c2C1 yielded a cytotoxicity at 10 µM of -105%. COc1cccc(C(=O)N2CC[C@@H]3[C@H](CC2)N(C)CCS3(=O)=O)c1 showed a cytotoxicity at 10 µM of -129%. With O=C([C@@H]1C[C@@H]2CCN(c3cccc(F)c3)C[C@H]2O1)N1CCCC1 the cytotoxicity at 10 µM was -1.34%. For CN(C)CCO[C@@H]1CC[C@H]2[C@H]1OCCN2C(=O)c1ccc(F)cc1, the cytotoxicity at 10 µM was -7.1%. CC(C)CN1C[C@H]2CCN(Cc3cccnc3)CC[C@H]2S1(=O)=O showed a cytotoxicity at 10 µM of -1.8%. Compound O=C(NC1CCC1)[C@@H]1CC[C@@H]2[C@@H](CCN2CCc2ccccc2)O1 has a cytotoxicity at 10 µM of -127%. In the case of Cc1ccc(N2CC[C@H](OCC3CC3)[C@@H]2Cc2cccnc2)nn1, the cytotoxicity at 10 µM is reported as 1.13%.
